The subject of data set [1] is Hepatitis C virus. The data set can be described thus: Antiviral activity against HCV con1 subgenomic replicon infected in human HuH7 cells assessed as reduction in viral RNA replication by qRT-PCR analysis. Type of data set: functional, organism-based, Hepacivirus hominis. The conditions noted are these: isolate Con1, Huh-7. The procedure, abridged: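 Con1 subgenomic replicon Huh-7 cells (neomycin selection, kept in DMEM/10% FBS with 0.25 mg/ml G418) treated with compounds in DMEM, 2% FBS, 0.5% DMSO, no G418, at 37°C. Total RNA extracted; HCV RNA copy number by multiplex Taqman QRT-PCR. EC50/EC90 by 4-parameter curve fit; EC50 is the mean of ≥2 independent runs.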
A general note: Replicon systems follow genome replication, usually without infectious particles.

The nature of data set [2]: Drug metabolism in Beagle dog liver assessed as 2a-TP level at 9.87 mg/kg, po administered as single dose measured at 4 hrs by LC-MS/MS analysis. Type of data set: ADME, organism-based, Canis lupus familiaris. The following applies: in vivo. The procedure, abridged: (§1)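 Male non-naïve beagle dogs fasted overnight, single oral dose of 9.87 mg/kg (5 mg/kg parent nucleoside equivalent) as a solution in 40% PEG400/water. Liver extracts analysed for NTP by LC-MS/MS against liver-homogenate calibrants. N=2 at 4 h, N=3 at 12 and 24 h.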

Data set [3] can be described thus: Cytotoxicity against human HuH7 cells infected with HCV con1 subgenomic replicon assessed as reduction in cell viability measured after 3 days by CellTiter-blue cell viability assay. Format: cell-based, Huh-7. Put shortly: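 Con1 replicon Huh-7 cells treated as for the replicon assay (DMEM, 2% FBS, 0.5% DMSO, no G418, 37°C) for 3 days. Viability by CellTiter-Blue; CC50 by curve fitting.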

The nature of data set [4]: Drug metabolism in human primary hepatocytes assessed as 2a-TP formation at 10 uM after 6 to 24 hrs by LC-MS/MS analysis.
The nature of data set [5]: Cytotoxicity against human HuH7 cells treated for 8 days measured post-last dose by Celltiter-glo luminescent assay. Type of data set: cell-based, Huh-7. Put shortly:
(§2)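 Cells at 1×10^5/well on collagen I, first kept 8 days in recommended medium without drug. Then compound exposure for 8 days, refed every other day. Viability by CellTiter-Glo luminescence; CC50 by curve fitting.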
Background: Cellular ATP, detected with luciferase, serves as a proxy for viable cell number.

A short description of data set [6]: Cytotoxicity against human A549 cells treated for 8 days measured post-last dose by Celltiter-glo luminescent assay. Type of data set: cell-based. Put shortly:
as §2

Data set [7] can be described thus: Drug metabolism in human hepatocytes assessed as 2a-TP formation per million cells at 50 uM after 24 hrs by LC-MS/MS analysis. Format: ADME, cell-based, Hepatocyte. Put shortly:
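Primary human hepatocytes, 1.5-2 million cells/well, in Williams E medium, acclimated >18 h. Incubated with compound at 50 μM extracellular for 24 h at 37°C, 5% CO2. Washed with cold saline, methanol/water lysis, NTP measured by LC-MS/MS per million cells.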

The nature of data set [8]: Cytotoxicity against human MT4 cells treated for 8 days measured post-last dose by Celltiter-glo luminescent assay. Type of data set: cell-based. Put shortly:
as §2

For data set [9], the system named is Hepatitis C virus. The data set can be described thus: Antiviral activity against HCV genotype 1 infected in human assessed as reduction in viral infection at 800 mg, qd measured after 6 weeks in presence of odalasvir/simeprevir relative to control. Type of data set: functional, Hepacivirus hominis. The arrangement: scale not given: the % may be the effect or the level left.

Data set [10] can be described thus: Drug metabolism in human primary hepatocytes assessed as 2a-TP formation after 24 hrs by LC-MS/MS analysis.
Data set [11] is described as follows: Drug metabolism in Beagle dog liver assessed as 2a-TP level at 9.87 mg/kg, po administered as single dose measured at 24 hrs by LC-MS/MS analysis. Type of data set: ADME, organism-based, Canis lupus familiaris. The conditions noted are these: in vivo. Put shortly: as §1
Data set [12] can be described thus: Drug metabolism in human HuH7 cells assessed as 2a-TP formation per million cells at 50 uM after 24 hrs by LC-MS/MS analysis. Type of data set: ADME, cell-based. The conditions noted are these: huh-7, 24 h. Put shortly: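 Huh-7 cells in 6-well plates, DMEM with 10% FBS and G418, incubated with compound at 50 μM extracellular for 24 h at 37°C, 5% CO2. Washed with cold 0.9% NaCl, lysed in 70% methanol. Intracellular NTP by LC-MS/MS against cell-matrix calibrants, internal standard N6-benzoyladenine; expressed per million cells.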

The nature of data set [13]: Cytotoxicity against human U937 cells treated for 8 days measured post-last dose by Celltiter-glo luminescent assay. Type of data set: cell-based, U-937. Put shortly: as §2
Data set [14] has as its system Hepatitis C virus. Briefly: Antiviral activity against HCV genotype 1a H77 expressing NS5B measured after 3 days by bright-glo luciferase reporter gene assay. The following applies: subtype 1a H77, 72 h. Type of data set: functional, organism-based, Hepacivirus hominis. Put shortly:
(§3)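 Chimeric replicons carrying the NS5B of each genotype (1a H77, 1b Con1, 2b ADQ73660, 3a NZL1, 4a ABD75829). Firefly luciferase is driven by the poliovirus IRES and the HCV nonstructural genes by the EMCV IRES. Transiently transfected into Lunet cells, 10,000 cells/well. 3-fold serial dilutions, 0.5% DMSO final, 3 days. Read-out: firefly luciferase (Bright-Glo).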
(A reporter such as luciferase makes a cellular process visible.)

Data set [15] has as its system Hepatitis C virus. Briefly: Antiviral activity against HCV genotype 1b con1 subgenomic replicon expressing NS5B measured after 3 days by bright-glo luciferase reporter gene assay. The conditions noted are these: subtype 1b con1, 72 h. Format: functional, organism-based, Hepacivirus hominis. The procedure, abridged: as §3
Data set [16] is described as follows: Drug metabolism in Beagle dog liver assessed as 2a-TP level at 9.87 mg/kg, po administered as single dose measured at 12 hrs by LC-MS/MS analysis. Type of data set: ADME, organism-based, Canis lupus familiaris. The conditions noted are these: in vivo. The procedure, abridged:
as §1

The nature of data set [17]: Cytotoxicity against human HeLa cells treated for 8 days measured post-last dose by Celltiter-glo luminescent assay. Type of data set: cell-based. The procedure, abridged: as §2
The test system of data set [18] is Hepatitis C virus. The data set can be described thus: Antiviral activity against HCV genotype 4a subgenomic replicon expressing NS5B measured after 3 days by bright-glo luciferase reporter gene assay. Type of data set: functional, organism-based, Hepacivirus hominis. The following applies: subtype 4a, 72 h. Put shortly:
as §3

The test system of data set [19] is Hepatitis C virus. Briefly: Antiviral activity against HCV genotype 2b subgenomic replicon expressing NS5B measured after 3 days by bright-glo luciferase reporter gene assay. Type of data set: functional, organism-based, Hepacivirus hominis. The conditions noted are these: subtype 2b, 72 h. Put shortly: as §3
Data set [20] is described as follows: Cytotoxicity against human HepG2 cells treated for 8 days measured post-last dose by Celltiter-glo luminescent assay. Format: cell-based. Put shortly:
as §2

Data set [21] relates to Hepatitis C virus. Briefly: Antiviral activity against HCV genotype 3a NZL1 subgenomic replicon expressing NS5B measured after 3 days by bright-glo luciferase reporter gene assay. Type of data set: functional, organism-based, Hepacivirus hominis. The following applies: subtype 3a NZL1, 72 h. Put shortly: as §3
A short description of data set [22]: Half life in human hepatocytes assessed as 2a-TP level at 50 uM treated for 24 hrs followed by compound washout by LC-MS/MS analysis. Format: ADME, cell-based, Hepatocyte. Put shortly: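 Primary human hepatocytes loaded with prodrug at 50 μM for 24 h at 37°C. Medium then replaced with blank medium; samples at 0, 3, 6, 10, 24 and 48 h. NTP by LC-MS/MS; half-life from first-order decay; n=3.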

By EC50 is commonly meant the midpoint of the concentration-response curve. For orientation: CC50 means the concentration giving 50% cytotoxicity. As to `CC(C)OC(=O)[C@H](C)N[P@](=O)(OC[C@@]1(F)O[C@@H](n2ccc(=O)[nH]c2=O)[C@](C)(O)[C@@H]1O)Oc1ccccc1` [ADAFOSBUVIR], the EC50 in [1] came out at 70 nM; in data set [14], 60 nM; in data set [15] it was 40 nM; in [18] it was 60 nM; in data set [19] it was 40 nM; in data set [21] it was 60 nM. Moreover, the Drug metabolism in data set [2] was 23.19 µM; in data set [4], “Metabolite_Detected”; in [7], 3540 pmol; in [10] it was “Dose-dependent effect”; in data set [11], 29.991 µM; in [12], 5695 pmol. Moreover, in data set [16], the Drug metabolism turned out to be 35.222 µM. In data set [3], the half-maximal cytotoxic concentration (CC50) at 72 h is > 99000 nM. Moreover, the CC50 at 192 h in [5] was 96100 nM; in [6] it was > 100000 nM; in data set [8], > 100000 nM; in data set [13], > 100000 nM; in [17], > 100000 nM; in data set [20], > 100000 nM. Moreover, the Activity in [9] stood at 100%.
On to `CC(C)OC(=O)[C@H](C)NP(=O)(OC[C@@]1(F)O[C@@H](n2ccc(=O)[nH]c2=O)[C@](C)(O)[C@@H]1O)Oc1ccccc1` (some centres undefined), for which the EC50 in data set [1] was found to be 110 nM. In [3], the CC50 at 72 h was > 100000 nM. Further, in data set [22], the t1/2 is 30.1 h.

These data come from ChEMBL document CHEMBL4393666, “Synthesis and Anti-HCV Activities of 4'-Fluoro-2'-Substituted Uridine Triphosphates and Nucleotide Prodrugs: Discovery of 4'-Fluoro-2'- C-methyluridine 5'-Phosphoramidate Prodrug (AL-335) for the Treatment of Hepatitis C Infection” (J Med Chem, 2019).
